Values belong to the molecule of their own block, whether it stands above or below them. Calls of active or inactive are those of the source. The rule behind the calls is not given here.
Legend:
HeLa [1] = test: Cytotoxicity against human HeLa cells assessed as reduction in cell viability by measuring ethidium homodimer-1 uptake up to 150 uM preincubated for 10 mins followed by ethidium homodimer-1 addition measured after 10 mins by fluorescence assay; format: cell-based
Procedure, shortened: (§1)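 Live/dead cell viability assay in HeLa cells. Maximum death was set by treating cells 10 min with 0.1% Triton-X, then 10 min with 0.4 μM ethidium homodimer-1. Fluorescence was read on a plate reader.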

HeLa [2] = test: Inhibition of TEAD (unknown origin) expressed in human HeLa cells up to 150 uM after 6 hrs by nanoluciferase reporter gene assay; format: cell-based
Procedure, shortened: (§2)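 HeLa cells stably transduced with a lentiviral 8×TEAD-element secreted nanoluciferase reporter were seeded at 2 × 10^4 cells/well and grown 48 h. They were washed and treated with compound for 2 h, washed again and re-treated for 4 h. Secreted nanoluciferase in the conditioned medium was assayed with NanoGlo; n = 3.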

HeLa [3] = test: Cytotoxicity against human HeLa cells assessed as reduction in cell viability by measuring ethidium homodimer-1 uptake at 100 uM preincubated for 10 mins followed by ethidium homodimer-1 addition measured after 10 mins by fluorescence assay; format: cell-based; procedure, shortened: as §1
HeLa [4] = test: Inhibition of TEAD (unknown origin) expressed in human HeLa cells at 100 uM after 6 hrs by nanoluciferase reporter gene assay relative to control; format: cell-based; procedure, shortened: as §2
HeLa [5] = test: Inhibition of TNT1 m-RNA expression in human HeLa cells up to 80 uM incubated for 2 hrs followed by compound wash out and re-treatment for 4 hrs by NanoGlo assay; format: functional, cell-based
HeLa [6] = test: Antiproliferative activity against human HeLa cells assessed as reduction in EdU incorporation after 24 hrs by Hoechst 33342 staining-based fluorescence assay; format: functional, cell-based
Procedure, shortened: (§3)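 Click-iT EdU assay. Cells were treated with compound for 24 h total, with 10 μM EdU present for the final labeling period. Cells were then fixed in 4% formaldehyde, stained for EdU and counterstained with Hoechst 33342 for 20 min. EdU-positive nuclei were counted in at least three fields per well; n = 4.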

VSMC [7] = test: Antimigratory activity in rat VSMC incubated for overnight followed by media replacement and measured every hour for 24 hrs by phase contrast microscopic analysis; format: functional, cell-based
Procedure, shortened: (§4)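 IncuCyte real-time scratch wound assay. Cells were seeded in 96-well plates and grown 36 h, then pretreated overnight with compound. Wells were scratched and the medium was replaced with compound-containing medium. Phase-contrast images of the wound were taken hourly for 24 h and relative wound confluence was calculated; n = 4.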

HeLa [8] = test: Inhibition of TEAD in human HeLa cells assessed as reduction in CTGF m-RNA expression incubated for 2 hrs followed by compound wash out and re-treatment for 4 hrs by NanoGlo assay; format: cell-based
[9] = target: T1, Transcriptional enhancer factor TEF-1 (Homo sapiens, UniProt P28347); test: (§5) Inhibition of GFP-tagged YAP1 (unknown origin) interaction with myc-tagged human TEAD1 expressed in human HeLa cells by measuring myc-TRAP at 200 uM incubated for 30 mins with myc-tagged human TEAD1 lysate followed by GFP-tagged YAP1 lysate addition measured after 30 mins by Western blot based immunoprecipitation assay; format: cell-based
Procedure, shortened: (§6)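 Myc-TEAD1 and GFP-YAP1 were expressed separately in transfected HeLa cells, and pooled cytosolic plus nuclear extracts were prepared. The myc-TEAD extract was incubated 30 min on ice with 200 μM compound, then an equal volume of GFP-YAP lysate was added for another 30 min. Complexes were pulled down with GFP-Trap or Myc-Trap beads and quantified by Western blot; n = 3.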

Rattus norvegicus [10] = species on record: Rattus norvegicus; test: Inhibition of TEAD in rat VSMC assessed as reduction in CCN1 m-RNA expression incubated for 2 hrs followed by compound wash out and re-treatment for 4 hrs by NanoGlo assay
HeLa [11] = test: Inhibition of TEAD in human HeLa cells assessed as reduction in CCN1 m-RNA expression incubated for 2 hrs followed by compound wash out and re-treatment for 4 hrs by NanoGlo assay; format: cell-based
VSMC [12] = test: Inhibition of 36B4 m-RNA expression in rat VSMC up to 80 uM incubated for 2 hrs followed by compound wash out and re-treatment for 4 hrs by NanoGlo assay; format: functional, cell-based
HeLa [13] = test: Inhibition of 36B4 m-RNA expression in human HeLa cells up to 80 uM incubated for 2 hrs followed by compound wash out and re-treatment for 4 hrs by NanoGlo assay; format: functional, cell-based
[14] = target: T1, Transcriptional enhancer factor TEF-1; test: Inhibition of NL-tagged YAP (unknown origin) interaction with myc-tagged human TEAD1 preincubated for 1 hr followed by NL-tagged YAP addition by NanoGlo assay
Procedure, shortened: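 Myc-TEAD1 from transfected HeLa lysate was captured with anti-myc antibody on protein-G-coated 96-well plates. Wells were pretreated with compound in PBS for 1 h at 4 °C, then co-incubated with lysate from HeLa cells expressing YAP–nanoluciferase. After four PBS washes, bound YAP–NL was read with NanoGlo.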

VSMC [15] = test: Antiproliferative activity against rat VSMC assessed as reduction in EdU incorporation after 24 hrs by Hoechst 33342 staining-based fluorescence assay; format: functional, cell-based; procedure, shortened: as §3
VSMC [16] = test: Inhibition of TNT1 m-RNA expression in rat VSMC up to 80 uM incubated for 2 hrs followed by compound wash out and re-treatment for 4 hrs by NanoGlo assay; format: functional, cell-based
HeLa [17] = test: Cytotoxicity against human HeLa cells assessed as reduction in cell viability by measuring ethidium homodimer-1 uptake at 60 uM preincubated for 10 mins followed by ethidium homodimer-1 addition measured after 10 mins by fluorescence assay; format: cell-based; procedure, shortened: as §1
Rattus norvegicus [18] = species on record: Rattus norvegicus; test: Inhibition of TEAD in rat VSMC assessed as reduction in CTGF m-RNA expression incubated for 2 hrs followed by compound wash out and re-treatment for 4 hrs by NanoGlo assay
[19] = Inhibition of TEAD (unknown origin) expressed in human HeLa cells after 6 hrs by nanoluciferase reporter gene assay; format: cell-based; procedure, shortened: as §2
[20] = target: T1, Transcriptional enhancer factor TEF-1; test: Inhibition of human HEK293 cell lysate derived YAP interaction with recombinant GST-tagged human TEAD1 (194 to 411 residues) expressed in Escherichia coli soluBL21 at 200 uM after 18 hrs by Western blot analysis; format: subcellular
Procedure, shortened: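 GST–TEAD1 (about 5 μg) immobilized on glutathione resin beads, incubated with HEK293 whole-cell lysate containing endogenous YAP at 4 °C for 18 h. Resin washed; bound proteins eluted by boiling in Laemmli buffer. YAP and GST quantified by Western blot (anti-YAP, anti-GST); n = 2.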

[21] = target: T1, Transcriptional enhancer factor TEF-1; test: as §5, with “GFP-Trap” for “myc-TRAP”; format: cell-based; procedure, shortened: as §6
HeLa [22] = test: Antimigratory activity in human HeLa cells incubated for overnight followed by media replacement and measured every hour for 24 hrs by phase contrast microscopic analysis; format: functional, cell-based; procedure, shortened: as §4

T1 sequence (P28347 whole entry): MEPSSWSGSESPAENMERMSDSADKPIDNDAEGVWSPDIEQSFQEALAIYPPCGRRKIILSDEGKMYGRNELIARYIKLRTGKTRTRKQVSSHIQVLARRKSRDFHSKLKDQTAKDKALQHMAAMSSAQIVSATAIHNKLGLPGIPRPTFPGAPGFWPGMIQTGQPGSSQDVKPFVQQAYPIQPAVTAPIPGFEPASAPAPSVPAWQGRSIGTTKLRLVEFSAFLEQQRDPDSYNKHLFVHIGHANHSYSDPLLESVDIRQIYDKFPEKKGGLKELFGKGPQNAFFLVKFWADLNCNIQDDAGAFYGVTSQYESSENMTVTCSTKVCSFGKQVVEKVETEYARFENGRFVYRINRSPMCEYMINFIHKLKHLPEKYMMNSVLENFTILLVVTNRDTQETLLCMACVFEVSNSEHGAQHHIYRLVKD

Compound: O=C(O)c1ccco1
Activity (HeLa [1]): Non-Toxic
inhibition (HeLa [2]): inactive

Compound: COc1ccc2nc(NC3=NCN(Cc4ccco4)CN3)nc(C)c2c1
Activity (HeLa [3]): Non-Toxic
inhibition (HeLa [4]): > 60%

Compound: OCC(O)CN1CCNCC1 (stereo not given)
Activity (HeLa [1]): Non-Toxic
inhibition (HeLa [2]): inactive

Compound: CCc1nc(C)nc(Oc2ccc(OCCOc3ccc(C)cc3C)nn2)n1
Activity (HeLa [3]): Non-Toxic
inhibition (HeLa [4]): > 60%

Compound: O=C(NCCn1ncc2c(N3CCN(c4ncccn4)CC3)ncnc21)C12CC3CC(CC(C3)C1)C2
Activity (HeLa [3]): Non-Toxic
inhibition (HeLa [4]): > 60%

inhibition [9]: Active
inhibition (Rattus norvegicus [10]): Dose-dependent effect
inhibition [14]: Dose-dependent effect
inhibition (Rattus norvegicus [18]): Dose-dependent effect
IC50 [19]: 110 µM
inhibition [20]: Active
inhibition [21]: Active
Compound: Cc1ccc2c(c1)c1c3n2CCN(C[C@H](O)CN2CCN(C(=O)c4ccco4)CC2)[C@@H]3CCC1
inhibition (HeLa [5]): inactive
Activity (HeLa [6]): Dose-dependent effect
Activity (VSMC [7]): Dose-dependent effect
inhibition (HeLa [8]): Dose-dependent effect
inhibition (HeLa [11]): Dose-dependent effect
inhibition (VSMC [12]): inactive
inhibition (HeLa [13]): inactive
Activity (VSMC [15]): Dose-dependent effect
inhibition (VSMC [16]): inactive
Activity (HeLa [17]): Non-Toxic
Activity (HeLa [3]): Non-Toxic
Activity (HeLa [22]): Dose-dependent effect
inhibition (HeLa [4]): > 60%

From ChEMBL document CHEMBL4422642, “Antiproliferative and Antimigratory Effects of a Novel YAP-TEAD Interaction Inhibitor Identified Using in Silico Molecular Docking” (J Med Chem, 2019)
